In article PMC9845116 (Saudi Pharmaceutical Journal : SPJ, 2022):
Where two headings read alike, the source gives them in different places.

Tests used:
Assay type in all cases: cell-based
A549 = test: MTT cell viability assay, A549; conditions: for IC50: Homo sapiens, A549, 48 h, read-out: IC50(μM) A549
Hela = test: MTT cell viability assay, Hela; conditions: for IC50: 48 h
HepG2 = test: MTT cell viability assay, HepG2; conditions: for IC50: Homo sapiens, HepG2, 48 h, read-out: IC50(μM) HepG2
MCF-7 = test: MTT cell viability assay, MCF-7
[1] = test system: human liver cell line L-O2; test: Cytotoxic activity on human liver cells
How it was run: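 L-02 cells were grown in DMEM with 10 % FBS and 1 % penicillin–streptomycin at 37 °C, 5 % CO2, then seeded at 2 × 10^4 cells per well in 96-well plates. Test compounds were made as 20 mM DMSO stocks and applied at various concentrations for 48 h. MTT (5 mg/mL stock in PBS) was added for 4 h at 37 °C in the dark. Formazan was dissolved in DMSO and read at 490 nm; triplicate experiments.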

Hela cells [2] = test: Colony formation assay, Hela; conditions: 0.5 mM (so in the source), vs 5-Fu 5 μM
How it was run: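 HeLa cells were seeded at 1500 per well in six-well plates and grown 48 h in regular medium. Cells were exposed to test compound or 5-Fu (positive control) at indicated concentrations for 7 days. They were then PBS-washed, fixed with paraformaldehyde 30 min, stained with crystal violet 30 min, and photographed. Clone formation rate was quantified; mean ± SD of three separate experiments.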

MCF-7 cells = test: Colony formation assay, MCF-7; conditions: 0.5 mM (so in the source), vs 5-Fu 5 μM
How it was run: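 MCF-7 cells grown in DMEM with 10 % FBS and 1 % penicillin–streptomycin at 37 °C, 5 % CO2. Seeded at 1500 cells/well in six-well plates, grown 48 h, then exposed to test compound or 5-Fu for 7 days. Washed with PBS, fixed with paraformaldehyde for 30 min, stained with crystal violet for 30 min, photographed. Clone formation rate quantified; mean ± SD of three separate experiments.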

Hela cells [3] = test: Annexin V-FITC/PI apoptosis assay; conditions: 24 h (control 14.06 %)
Hela cells [4] = test: Hoechst 33,258 staining assay; conditions: increasing concentration 0.5-4 μM, 24 h
How it was run: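 HeLa cells seeded at 1 × 10^4/well in twelve-well plates and grown 24 h in regular medium. Treated 24 h with test compound (0, 0.5, 1, 2, 4 μM) or 5-Fu (5.0 μM). Washed twice with PBS, stained with Hoechst 33,258 for 30 min in the incubator, washed, then imaged by fluorescence microscopy for apoptotic nuclear and cell morphology.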

[5] = Homo sapiens, HeLa, read-out: IC50(μM) Hela, MTT, 48 h, Hela
[6] = Homo sapiens, MCF7, 48 h, read-out: IC50(μM) MCF-7, MTT, 48 h, MCF-7

| SMILES | IC50 (A549) [µM] | IC50 (Hela; [5]) [µM] | IC50 (Hela; read-out: IC50(μM) Hela, MTT, Hela) [µM] | IC50 (HepG2) [µM] | IC50 (MCF-7; [6]) [µM] | IC50 (MCF-7; read-out: IC50(μM) MCF-7, MTT, 48 h, MCF-7) [µM] | inhibitory effect on cell viability over time, A549 (A549; MTT at 24 h, 48 h and 72 h) | fold potency than 5-fluorocrail, Hela (Hela; Hela cells, vs 5-Fu) | inhibitory effect on cell viability over time, Hela (Hela; MTT at 24 h, 48 h and 72 h) | inhibitory effect on cell viability over time, HepG2 (HepG2; MTT at 24 h, 48 h and 72 h) | fold potency than 5-fluorocrail, MCF-7 (MCF-7; MCF-7 cells, vs 5-Fu) | inhibitory effect on cell viability over time, MCF-7 (MCF-7; MTT at 24 h, 48 h and 72 h) | toxicity on normal cells [1] | colony formation, Hela (Hela cells [2]) | colony formation, MCF-7 (MCF-7 cells) | apoptosis index (Hela cells [3]; 0.5 μM) [%] | apoptosis index (Hela cells [3]; 1 μM) [%] | apoptosis index (Hela cells [3]; 2 μM) [%] | apoptosis index (Hela cells [3]; 4 μM) [%] | morphological changes of Hela cells (Hela cells [4]) |
| --- | --- | --- | --- | --- | --- | --- | --- | --- | --- | --- | --- | --- | --- | --- | --- | --- | --- | --- | --- | --- |
| COc1cc(OC)c(C(=O)/C=C/c2ccc(Br)cn2)c(OC)c1 [B3, (E)-3-(5-bromopyridin-2-yl)-1-(2,4,6-trimethoxyphenyl)prop-2-en-1-one] | 5.19 ± 0.23 | 3.2 | 3.2 ± 0.21 | 5.81 ± 0.37 | 3.85 | 3.85 ± 0.28 | excellent inhibitory effect | over 10 fold | excellent inhibitory effect | excellent inhibitory effect | over 10 fold | excellent inhibitory effect | low toxicity to normal cells | slightly better than the positive control | slightly better than the positive control | 16.78 | 26.41 | 30.95 | 39.8 | cells shrinkage, nuclear division and formation of apoptotic bodies |
| COc1cc(OC)c(C(=O)/C=C/c2cccc(Br)n2)c(OC)c1 [B2, (E)-3-(6-bromopyridin-2-yl)-1-(2,4,6-trimethoxyphenyl)prop-2-en-1-one] | 9.36 ± 0.72 | 6.48 ± 0.33 | – | 7.12 ± 0.42 | 7.83 ± 0.45 | – | – | – | – | – | – | – | – | – | – | – | – | – | – | – |

Second part, led by results:

| IC50 (A549) [µM] | IC50 (Hela; [5]) [µM] | IC50 (Hela; read-out: IC50(μM) Hela, MTT, Hela) [µM] | IC50 (HepG2) [µM] | IC50 (MCF-7; [6]) [µM] | IC50 (MCF-7; read-out: IC50(μM) MCF-7, MTT, 48 h, MCF-7) [µM] | SMILES | inhibitory effect on cell viability over time, A549 (A549; MTT at 24 h, 48 h and 72 h) | fold potency than 5-fluorocrail, Hela (Hela; Hela cells, vs 5-Fu) | inhibitory effect on cell viability over time, Hela (Hela; MTT at 24 h, 48 h and 72 h) | inhibitory effect on cell viability over time, HepG2 (HepG2; MTT at 24 h, 48 h and 72 h) | fold potency than 5-fluorocrail, MCF-7 (MCF-7; MCF-7 cells, vs 5-Fu) | inhibitory effect on cell viability over time, MCF-7 (MCF-7; MTT at 24 h, 48 h and 72 h) | toxicity on normal cells [1] | colony formation, Hela (Hela cells [2]) | colony formation, MCF-7 (MCF-7 cells) | apoptosis index (Hela cells [3]; 0.5 μM) [%] | apoptosis index (Hela cells [3]; 1 μM) [%] | apoptosis index (Hela cells [3]; 2 μM) [%] | apoptosis index (Hela cells [3]; 4 μM) [%] | morphological changes of Hela cells (Hela cells [4]) |
| --- | --- | --- | --- | --- | --- | --- | --- | --- | --- | --- | --- | --- | --- | --- | --- | --- | --- | --- | --- | --- |
| > 100 | > 100 | – | > 100 | > 100 | – | COc1cc(OC)c(C(=O)/C=C/c2ccc(OCC3CCCCC3)cc2)c(OC)c1 [C3, (E)-3-(4-(cyclohexylmethoxy)phenyl)-1-(2,4,6-trimethoxyphenyl)prop-2-en-1-one] | – | – | – | – | – | – | – | – | – | – | – | – | – | – |
| > 100 | > 100 | – | > 100 | > 100 | – | COc1cc(OC)c(C(=O)/C=C/c2ccc(OCc3ccc4ccccc4c3)cc2)c(OC)c1 [C8, (E)-3-(4-(naphthalen-2-ylmethoxy)phenyl)-1-(2,4,6-trimethoxyphenyl)prop-2-en-1-one] | – | – | – | – | – | – | – | – | – | – | – | – | – | – |
| 74.2 ± 1.84 | > 100 | – | > 100 | > 100 | – | COc1cc(OC)c(C(=O)/C=C/c2ccc(OCc3ccccn3)cc2)c(OC)c1 [C6, (E)-3-(4-(pyridin-2-ylmethoxy)phenyl)-1-(2,4,6-trimethoxyphenyl)prop-2-en-1-one] | – | – | – | – | – | – | – | – | – | – | – | – | – | – |
